ChEMBL document CHEMBL1799960, “Diadenosine 5',5''-(boranated)polyphosphonate analogues as selective nucleotide pyrophosphatase/phosphodiesterase inhibitors” (J Med Chem, 2010)

Experiments:
[1] = molecular target: Autotaxin (Homo sapiens) (UniProt Q13822); assay: Inhibition of human NPP2 expressed in COS7 cells assessed as production of p-nitrophenol using pnp-TMP as the substrate at 100 uM after 15 mins […]; type: cell-based; conditions: COS-7
How it was run: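 Human NPP1, NPP2 (membrane lysate or conditioned medium for the secreted form) or NPP3 from transfected COS-7 cells, preincubated 3 min at 37 °C in 50 mM Tris pH 8.5 buffer with CaCl2, NaCl and KCl. Substrate and inhibitor both at 100 μM final. pnp-TMP: p-nitrophenol read at 405 nm at 15 min. ATP or Ap5A: stopped at 30 min with perchloric acid, then HPLC. Results as % residual activity versus control; three to six experiments in triplicate.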

[2] = molecular target: T1, Ectonucleoside triphosphate diphosphohydrolase 3 (Homo sapiens) (UniProt O75355); assay: Inhibition of human NTPDase3 expressed in COS7 cells assessed as amount of inorganic phosphate released using ATP as the substrate at 100 uM after 15 mins by malachite green reagent method; type: cell-based; conditions: COS-7
T1 sequence (whole entry): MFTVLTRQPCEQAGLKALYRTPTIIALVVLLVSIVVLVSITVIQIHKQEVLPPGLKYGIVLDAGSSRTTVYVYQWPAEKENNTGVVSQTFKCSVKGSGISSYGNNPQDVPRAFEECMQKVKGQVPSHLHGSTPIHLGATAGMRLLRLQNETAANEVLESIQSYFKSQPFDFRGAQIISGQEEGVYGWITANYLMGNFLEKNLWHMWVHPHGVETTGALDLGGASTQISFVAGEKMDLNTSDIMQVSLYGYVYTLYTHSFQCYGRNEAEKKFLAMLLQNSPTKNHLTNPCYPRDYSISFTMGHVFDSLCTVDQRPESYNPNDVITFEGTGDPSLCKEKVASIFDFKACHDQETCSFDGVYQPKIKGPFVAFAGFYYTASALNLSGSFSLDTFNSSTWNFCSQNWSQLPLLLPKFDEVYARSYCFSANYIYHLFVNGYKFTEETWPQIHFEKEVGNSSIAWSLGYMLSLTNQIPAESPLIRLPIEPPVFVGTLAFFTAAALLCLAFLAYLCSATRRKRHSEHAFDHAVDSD
How it was run: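 Protein extracts of transfected COS-7 cells (ecto-5'-nucleotidase: 100 μM AMP substrate; NTPDases: 100 μM ATP) were preincubated 3 min at 37 °C in Tris-Ringer pH 7.3 with inhibitor at 100 μM final. After 15 min, malachite green stop; Pi read at 630 nm. Activity given as % of substrate-only control. Mean ± SD of three experiments in triplicate.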

[3] = molecular target: T2, Ectonucleotide pyrophosphatase/phosphodiesterase family member 1 (Homo sapiens) (UniProt P22413); assay: Inhibition of human NPP1 in human HT29 cells assessed as production of p-nitrophenol using pnp-TMP as the substrate […]; type: cell-based; conditions: HT-29
T2 sequence (whole entry): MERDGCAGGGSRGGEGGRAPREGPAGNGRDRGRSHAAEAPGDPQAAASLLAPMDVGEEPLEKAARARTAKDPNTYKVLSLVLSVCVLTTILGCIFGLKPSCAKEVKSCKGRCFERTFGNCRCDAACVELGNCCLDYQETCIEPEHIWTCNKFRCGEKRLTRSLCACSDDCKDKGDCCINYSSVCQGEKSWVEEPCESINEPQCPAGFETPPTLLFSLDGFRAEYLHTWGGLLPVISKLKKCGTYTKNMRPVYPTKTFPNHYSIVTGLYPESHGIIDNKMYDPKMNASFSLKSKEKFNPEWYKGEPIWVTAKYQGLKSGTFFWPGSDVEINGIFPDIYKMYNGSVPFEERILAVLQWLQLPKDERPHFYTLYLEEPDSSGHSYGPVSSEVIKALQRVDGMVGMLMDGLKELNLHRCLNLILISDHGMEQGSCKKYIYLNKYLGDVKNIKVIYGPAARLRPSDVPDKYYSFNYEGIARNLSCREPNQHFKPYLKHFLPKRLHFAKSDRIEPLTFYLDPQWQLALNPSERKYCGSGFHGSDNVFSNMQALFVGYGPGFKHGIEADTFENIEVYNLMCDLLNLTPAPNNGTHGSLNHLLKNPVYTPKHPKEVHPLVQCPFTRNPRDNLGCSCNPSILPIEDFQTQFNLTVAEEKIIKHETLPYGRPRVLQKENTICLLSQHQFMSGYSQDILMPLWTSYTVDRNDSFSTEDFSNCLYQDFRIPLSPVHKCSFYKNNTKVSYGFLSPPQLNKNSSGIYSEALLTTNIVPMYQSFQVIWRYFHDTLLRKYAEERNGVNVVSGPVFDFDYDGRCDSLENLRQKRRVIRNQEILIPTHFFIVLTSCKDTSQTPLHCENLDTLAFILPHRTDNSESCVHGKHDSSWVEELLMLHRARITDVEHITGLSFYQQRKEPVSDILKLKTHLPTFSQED

[4] = molecular target: T3, Ectonucleotide pyrophosphatase/phosphodiesterase family member 1 (Homo sapiens, UniProt P22413); assay: Inhibition of human NPP1 expressed in COS7 cells assessed as enzyme-substrate-inhibitor dissociation constant using pnp-TMP as the substrate after 15 mins […]; type: cell-based, COS-7
T3 sequence (P22413 whole entry): T2 sequence (whole entry)

[5] = molecular target: T2, Ectonucleotide pyrophosphatase/phosphodiesterase family member 1 (Homo sapiens); assay: Inhibition of human NPP1 expressed in COS7 cells assessed as amount of inorganic phosphate released using ATP as the substrate at 100 uM after 15 mins by malachite green reagent method; type: cell-based; conditions: COS-7

Row | inhibition [1] | inhibition [2] | inhibition [3] | Ki [4] | inhibition [5] | SMILES
1 | 95% | 10% | 80% | 80 µM | > 90% | Nc1ncnc2c1ncn2[C@H]1C[C@H](O)[C@@H](COP(=O)(O)CP(=O)(O)OP(=O)(O)CP(=O)(O)OC[C@H]2O[C@@H](n3cnc4c(N)ncnc43)C[C@@H]2O)O1
2 | 95% | 10% | 90% | 31 µM | > 90% | BP(=O)(OP(=O)(O)CP(=O)(O)OC[C@H]1O[C@@H](n2cnc3c(N)ncnc32)[C@H](O)[C@@H]1O)OP(=O)(O)CP(=O)(O)OC[C@H]1O[C@@H](n2cnc3c(N)ncnc32)[C@H](O)[C@@H]1O
3 | 95% | 10% | 90% | 145 µM | 70% | BP(=O)(OP(=O)(O)CP(=O)(O)OC[C@H]1O[C@@H](n2cnc3c(N)ncnc32)C[C@@H]1O)OP(=O)(O)CP(=O)(O)OC[C@H]1O[C@@H](n2cnc3c(N)ncnc32)C[C@@H]1O
4 | 95% | 10% | 80% | 147 µM | 70% | Nc1ncnc2c1ncn2[C@@H]1O[C@H](COP(=O)(O)CP(=O)(O)OP(=O)(O)CP(=O)(O)OC[C@H]2O[C@@H](n3cnc4c(N)ncnc43)[C@H](O)[C@@H]2O)[C@@H](O)[C@H]1O
